Experimental data as given in ChEMBL document CHEMBL5674883, “The Heterochromatin Landscape in Migrating Cells and the Importance of H3K27me3 for Associated Transcriptome Alterations” (Cells, 2018).

How the values were obtained:
Type in all cases: cell-based
[1] = target: Histone-lysine N-methyltransferase EZH2 (Mus musculus) (UniProt Q61188); test: Inhibition of EZH2 in mouse B16-F1 migrating cells assessed as fold change in H3K27me3-dependent regulated Mir22hg-mRNA expression at 3 uM measured by […] analysis relative to control cells
Summary of the method: (§1)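 Confluent B16-F1 cells on fibronectin-coated plates were scratched at multiple sites, washed once with DMEM and left to migrate 3 h in growth medium (37 °C, 7% CO2); unscratched cells served as control. GSK343 (3 µM) was added 3 h before lysis. Poly A mRNA was sequenced (RNA-seq), with 5 replicates for untreated and 3 for treated cells. Differential expression was called by linear model with batch correction, at FDR <0.05 and fold change ≥1.3.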

[2] = target: Histone-lysine N-methyltransferase EZH2 (Mus musculus) (UniProt Q61188); test: Inhibition of EZH2 in mouse B16-F1 migrating cells assessed as fold change in H3K27me3-independent regulated Coq10b-mRNA expression at 3 uM measured by […] analysis relative to control cells; summary of the method: as §1
[3] = target: Histone-lysine N-methyltransferase EZH2 (Mus musculus) (UniProt Q61188); test: Inhibition of EZH2 in mouse B16-F1 migrating cells assessed as fold change in H3K27me3-independent regulated Ahnak-mRNA expression at 3 uM measured by […] analysis relative to control cells; summary of the method: as §1
[4] = target: Histone-lysine N-methyltransferase EZH2 (Mus musculus) (UniProt Q61188); test: Inhibition of EZH2 in mouse B16-F1 migrating cells assessed as fold change in H3K27me3-buffered regulated Gm28989-mRNA expression at 3 uM measured by […] analysis relative to control cells
Summary of the method: (§2)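 Confluent B16-F1 cells on fibronectin-coated plates, cultured at 37 °C and 7% CO2, were scratched at multiple sites to induce migration. They were then held 3 h in growth medium containing 3 µM GSK343, with the inhibitor added 3 h before lysis. Unscratched cells served as controls. Poly A mRNA was analysed by RNA-seq (n=3 GSK343, n=5 controls). Linear models removed batch effects, and buffered genes were those altered only under GSK343 (FDR <0.05, fold change >1.3).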

[5] = target: Histone-lysine N-methyltransferase EZH2 (Mus musculus) (UniProt Q61188); test: Inhibition of EZH2 in mouse B16-F1 migrating cells assessed as fold change in H3K27me3-buffered regulated Pygm-mRNA expression at 3 uM measured by […] analysis relative to control cells; summary of the method: as §2
[6] = target: Histone-lysine N-methyltransferase EZH2 (Mus musculus) (UniProt Q61188); test: Inhibition of EZH2 in mouse B16-F1 migrating cells assessed as fold change in H3K27me3-buffered regulated Aldoa-mRNA expression at 3 uM measured by […] analysis relative to control cells; summary of the method: as §2
[7] = target: Histone-lysine N-methyltransferase EZH2 (Mus musculus) (UniProt Q61188); test: Inhibition of EZH2 in mouse B16-F1 migrating cells assessed as fold change in H3K27me3-buffered regulated Ndufv3-mRNA expression at 3 uM measured by […] analysis relative to control cells; summary of the method: as §2
[8] = target: Histone-lysine N-methyltransferase EZH2 (Mus musculus) (UniProt Q61188); test: Inhibition of EZH2 in mouse B16-F1 migrating cells assessed as fold change in H3K27me3-buffered regulated Ptp4a1-mRNA expression at 3 uM measured by […] analysis relative to control cells; summary of the method: as §2
[9] = target: Histone-lysine N-methyltransferase EZH2 (Mus musculus) (UniProt Q61188); test: Inhibition of EZH2 in mouse B16-F1 migrating cells assessed as fold change in H3K27me3-buffered regulated Zc3h7a-mRNA expression at 3 uM measured by […] analysis relative to control cells; summary of the method: as §1
[10] = target: Histone-lysine N-methyltransferase EZH2 (Mus musculus) (UniProt Q61188); test: Inhibition of EZH2 in mouse B16-F1 migrating cells assessed as fold change in H3K27me3-buffered regulated Rev3l-mRNA expression at 3 uM measured by ChIP-seq analysis relative to control cells; summary of the method: as §2
[11] = target: Histone-lysine N-methyltransferase EZH2 (Mus musculus) (UniProt Q61188); test: Inhibition of EZH2 in mouse B16-F1 migrating cells assessed as fold change in H3K27me3-buffered regulated Tet2-mRNA expression at 3 uM measured by ChIP-seq analysis relative to control cells; summary of the method: as §1
[12] = target: Histone-lysine N-methyltransferase EZH2 (Mus musculus) (UniProt Q61188); test: Inhibition of EZH2 in mouse B16-F1 migrating cells assessed as fold change in H3K27me3-buffered regulated Spag1-mRNA expression at 3 uM measured by […] analysis relative to control cells; summary of the method: as §1
[13] = target: Histone-lysine N-methyltransferase EZH2 (Mus musculus) (UniProt Q61188); test: Inhibition of EZH2 in mouse B16-F1 migrating cells assessed as fold change in H3K27me3-buffered regulated Ccdc18-mRNA expression at 3 uM measured by […] analysis relative to control cells; summary of the method: as §2
[14] = target: Histone-lysine N-methyltransferase EZH2 (Mus musculus) (UniProt Q61188); test: Inhibition of EZH2 in mouse B16-F1 migrating cells assessed as fold change in H3K27me3-buffered regulated 1810032O08Rik-mRNA expression at 3 uM measured by […] analysis relative to control cells; summary of the method: as §2
[15] = target: T1, RNA polymerase II (Mus musculus) (UniProt P08775+Q8CFI7+P97760+A0A3Q4L2S8+Q80UW8+P61219+P62488+Q923G2+P60898+O08740+Q63871+P62876); test: Inhibition of RNA polymerase II in mouse B16-F1 migrating cells assessed as fold change in Fosb-RNA stability at 0.1 mM measured by ChIP-seq analysis relative to control cells
[16] = target: T1, RNA polymerase II (Mus musculus); test: Inhibition of RNA polymerase II in mouse B16-F1 migrating cells assessed as fold change in Borcs8-RNA stability at 0.1 mM measured by […] analysis relative to control cells
Summary of the method: (§3)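 Mouse B16-F1 melanoma cells grown to confluence on fibronectin in DMEM/10% FCS at 37 °C, 7% CO2. Migration induced by multiple scratches and 3 h incubation; unscratched controls. DRB 0.1 mM added 3 h before lysis. RNA from poly A-selected mRNA was sequenced (RNA-seq, three replicates per DRB group). Fold change computed for DRB-treated migrating vs DRB-treated control cells; cutoffs fold change >1.3, FDR <0.05.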

[17] = target: T1, RNA polymerase II (Mus musculus); test: Inhibition of RNA polymerase II in mouse B16-F1 migrating cells assessed as fold change in Sh3bgrl3-RNA stability at 0.1 mM measured by […] analysis relative to control cells
[18] = target: T1, RNA polymerase II (Mus musculus); test: Inhibition of RNA polymerase II in mouse B16-F1 migrating cells assessed as fold change in Mad2l2-RNA stability at 0.1 mM measured by ChIP-seq analysis relative to control cells
[19] = target: T1, RNA polymerase II (Mus musculus); test: Inhibition of RNA polymerase II in mouse B16-F1 migrating cells assessed as fold change in Fkbp8-RNA stability at 0.1 mM measured by ChIP-seq analysis relative to control cells
[20] = target: T1, RNA polymerase II (Mus musculus); test: Inhibition of RNA polymerase II in mouse B16-F1 migrating cells assessed as fold change in Trpv2-RNA stability at 0.1 mM measured by […] analysis relative to control cells
[21] = target: T1, RNA polymerase II (Mus musculus); test: Inhibition of RNA polymerase II in mouse B16-F1 migrating cells assessed as fold change in Cul4b-RNA stability at 0.1 mM measured by […] analysis relative to control cells; summary of the method: as §3
[22] = target: T1, RNA polymerase II (Mus musculus); test: Inhibition of RNA polymerase II in mouse B16-F1 migrating cells assessed as fold change in Alkbh8-RNA stability at 0.1 mM measured by […] analysis relative to control cells
[23] = target: T1, RNA polymerase II (Mus musculus); test: Inhibition of RNA polymerase II in mouse B16-F1 migrating cells assessed as fold change in Ifit2-RNA stability at 0.1 mM measured by […] analysis relative to control cells; summary of the method: as §3
[24] = target: T1, RNA polymerase II (Mus musculus); test: Inhibition of RNA polymerase II in mouse B16-F1 migrating cells assessed as fold change in Zcchc10-RNA stability at 0.1 mM measured by […] analysis relative to control cells

Chain of Histone-lysine N-methyltransferase EZH2 (Mus musculus) (Q61188 whole entry): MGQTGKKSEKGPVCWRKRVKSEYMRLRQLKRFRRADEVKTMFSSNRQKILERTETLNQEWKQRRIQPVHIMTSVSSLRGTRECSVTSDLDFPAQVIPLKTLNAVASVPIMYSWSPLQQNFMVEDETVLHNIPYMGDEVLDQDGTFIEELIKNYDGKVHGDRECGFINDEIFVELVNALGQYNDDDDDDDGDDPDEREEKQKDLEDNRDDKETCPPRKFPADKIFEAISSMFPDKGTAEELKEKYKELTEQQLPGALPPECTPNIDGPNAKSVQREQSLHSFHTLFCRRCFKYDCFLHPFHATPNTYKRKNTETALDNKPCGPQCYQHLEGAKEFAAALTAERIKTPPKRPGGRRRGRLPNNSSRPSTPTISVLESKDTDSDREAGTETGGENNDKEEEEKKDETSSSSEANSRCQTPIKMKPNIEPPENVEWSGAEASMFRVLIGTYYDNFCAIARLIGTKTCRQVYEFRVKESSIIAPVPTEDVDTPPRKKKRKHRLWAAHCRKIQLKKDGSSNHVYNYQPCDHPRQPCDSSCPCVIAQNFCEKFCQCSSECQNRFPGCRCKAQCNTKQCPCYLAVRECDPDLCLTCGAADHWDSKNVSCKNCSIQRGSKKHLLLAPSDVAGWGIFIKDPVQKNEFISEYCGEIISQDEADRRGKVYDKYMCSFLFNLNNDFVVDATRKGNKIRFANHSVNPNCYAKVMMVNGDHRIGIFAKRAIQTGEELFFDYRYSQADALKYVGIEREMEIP

CCCc1cc(C)[nH]c(=O)c1CNC(=O)c1cc(-c2ccnc(N3CCN(C)CC3)c2)cc2c1cnn2C(C)C gave a log2FC [1] of 0.05, a log2FC [2] of 0.56 and a log2FC [3] of 0.4. The log2FC [4] was 1.08, the log2FC [5] was 0.85 and the log2FC [6] was 0.42. For the same compound, the log2FC [7] was 0.38, the log2FC [8] was 0.38 and the log2FC [9] was -0.42. It also gave a log2FC [10] of -0.47, a log2FC [11] of -0.48 and a log2FC [12] of -0.78. For the same compound, the log2FC [13] was -0.87 and the log2FC [14] was -1.08.

Work on OC[C@H]1O[C@@H](n2cnc3cc(Cl)c(Cl)cc32)[C@H](O)[C@@H]1O yielded a log2FC [15] of 2.03, a log2FC [16] of 0.57 and a log2FC [17] of 0.55. For the same compound, the log2FC [18] was 0.43, the log2FC [19] was 0.41 and the log2FC [20] was 0.41. The log2FC [21] was -0.49, the log2FC [22] was -0.55 and the log2FC [23] was -0.69. For the same compound, the log2FC [24] was -0.7.
